Source: ChEMBL document CHEMBL1255424, “Antistaphylococcal activity of ACHN-490 tested alone and in combination with other agents by time-kill assay” (2010)
In brackets after ≈: the same amount, converted by molar mass.

Experiments:
Format in all cases: functional
[1] = system: Staphylococcus aureus; assay: Antibacterial activity against vancomycin-susceptible Staphylococcus aureus after 24 hrs by modified broth macrodilution method
Summary of the method: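 MICs determined in recent clinical MRSA isolates by a modified broth macrodilution method per CLSI recommendations, with 24 h incubation. Daptomycin tests used Mueller-Hinton broth supplemented with calcium. Value is the lowest inhibitory drug concentration.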

[2] = system: Staphylococcus aureus; assay: Antibacterial activity against vancomycin-intermediate Staphylococcus aureus after 24 hrs by modified broth macrodilution method
Summary of the method: (§1)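 MIC read after 24 h incubation by modified broth macrodilution, validated per CLSI recommendations, against recent clinical MRSA isolates (hospital- and community-acquired, hVISA, VISA, VRSA). Daptomycin tests ran in Mueller-Hinton broth with added calcium.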

[3] = system: Staphylococcus aureus; assay: Antibacterial activity against vancomycin-hetero-intermediate Staphylococcus aureus after 24 hrs by modified broth macrodilution method; summary of the method: as §1
[4] = system: Staphylococcus aureus; assay: Antibacterial activity against vancomycin-resistant Staphylococcus aureus after 24 hrs by modified broth macrodilution method; summary of the method: as §1
[5] = system: Staphylococcus aureus; assay: Antibacterial activity against vancomycin-resistant Staphylococcus aureus isolate 557 after 24 hrs by modified broth macrodilution method; conditions: isolate 557, 24 h; summary of the method: as §1
[6] = system: Staphylococcus aureus; assay: Antibacterial activity against vancomycin-resistant Staphylococcus aureus isolate 509 after 24 hrs by modified broth macrodilution method; conditions: isolate 509, 24 h; summary of the method: as §1
[7] = system: Staphylococcus aureus; assay: Antibacterial activity against vancomycin-resistant Staphylococcus aureus isolate 1263 after 24 hrs by modified broth macrodilution method; conditions: isolate 1263, 24 h; summary of the method: as §1
[8] = system: Staphylococcus aureus; assay: Antibacterial activity against vancomycin-resistant Staphylococcus aureus isolate 1264 after 24 hrs by modified broth macrodilution method; conditions: isolate 1264, 24 h; summary of the method: as §1
[9] = system: Staphylococcus aureus; assay: Antibacterial activity against vancomycin-hetero-intermediate Staphylococcus aureus isolate 618 after 24 hrs by modified broth macrodilution method; conditions: isolate 618, 24 h; summary of the method: as §1
[10] = system: Staphylococcus aureus; assay: Antibacterial activity against vancomycin-hetero-intermediate Staphylococcus aureus isolate 873 after 24 hrs by modified broth macrodilution method; conditions: isolate 873, 24 h; summary of the method: as §1
[11] = system: Staphylococcus aureus; assay: Antibacterial activity against vancomycin-intermediate Staphylococcus aureus isolate 555 after 24 hrs by modified broth macrodilution method; conditions: isolate 555, 24 h; summary of the method: as §1
[12] = system: Staphylococcus aureus; assay: Antibacterial activity against vancomycin-intermediate Staphylococcus aureus isolate 1287 after 24 hrs by modified broth macrodilution method; conditions: isolate 1287, 24 h; summary of the method: as §1
[13] = system: Staphylococcus aureus; assay: Antibacterial activity against vancomycin-intermediate Staphylococcus aureus isolate 770 after 24 hrs by modified broth macrodilution method; conditions: isolate 770, 24 h; summary of the method: as §1
[14] = system: Staphylococcus aureus; assay: Antibacterial activity against vancomycin-intermediate Staphylococcus aureus isolate 1008 after 24 hrs by modified broth macrodilution method; conditions: isolate 1008, 24 h; summary of the method: as §1
[15] = system: Staphylococcus aureus; assay: Antibacterial activity against vancomycin-intermediate Staphylococcus aureus isolate 1009 after 24 hrs by modified broth macrodilution method; conditions: isolate 1009, 24 h; summary of the method: as §1
[16] = system: Staphylococcus aureus; assay: Antibacterial activity against vancomycin-intermediate Staphylococcus aureus isolate 1010 after 24 hrs by modified broth macrodilution method; conditions: isolate 1010, 24 h; summary of the method: as §1
[17] = system: Staphylococcus aureus; assay: Antibacterial activity against vancomycin-intermediate Staphylococcus aureus isolate 1011 after 24 hrs by modified broth macrodilution method; conditions: isolate 1011, 24 h; summary of the method: as §1
[18] = system: Staphylococcus aureus; assay: Antibacterial activity against vancomycin-intermediate Staphylococcus aureus isolate 1012 after 24 hrs by modified broth macrodilution method; conditions: isolate 1012, 24 h; summary of the method: as §1
[19] = system: Staphylococcus aureus; assay: Antibacterial activity against vancomycin-intermediate Staphylococcus aureus isolate 1013 after 24 hrs by modified broth macrodilution method; conditions: isolate 1013, 24 h; summary of the method: as §1
[20] = system: Staphylococcus aureus; assay: Antibacterial activity against vancomycin-intermediate Staphylococcus aureus isolate 1014 after 24 hrs by modified broth macrodilution method; conditions: isolate 1014, 24 h; summary of the method: as §1
[21] = system: Staphylococcus aureus; assay: Antibacterial activity against vancomycin-intermediate Staphylococcus aureus isolate 1015 after 24 hrs by modified broth macrodilution method; conditions: isolate 1015, 24 h; summary of the method: as §1
[22] = system: Staphylococcus aureus; assay: Antibacterial activity against vancomycin-intermediate Staphylococcus aureus isolate 1016 after 24 hrs by modified broth macrodilution method; conditions: isolate 1016, 24 h; summary of the method: as §1
[23] = system: Staphylococcus aureus; assay: Antibacterial activity against vancomycin-intermediate Staphylococcus aureus isolate 1017 after 24 hrs by modified broth macrodilution method; conditions: isolate 1017, 24 h; summary of the method: as §1
[24] = system: Staphylococcus aureus; assay: Antibacterial activity against vancomycin-intermediate Staphylococcus aureus isolate 511 after 24 hrs by modified broth macrodilution method; conditions: isolate 511, 24 h; summary of the method: as §1
[25] = system: Staphylococcus aureus; assay: Antibacterial activity against vancomycin-intermediate Staphylococcus aureus isolate 1003 after 24 hrs by modified broth macrodilution method; conditions: isolate 1003, 24 h; summary of the method: as §1

## CCCCCCCCCC(=O)N[C@@H](Cc1c[nH]c2ccccc12)C(=O)N[C@H](CC(N)=O)C(=O)N[C@@H](CC(=O)O)C(=O)N[C@@H]1C(=O)NCC(=O)N[C@@H](CCCN)C(=O)N[C@@H](CC(=O)O)C(=O)N[C@H](C)C(=O)N[C@@H](CC(=O)O)C(=O)NCC(=O)N[C@H](CO)C(=O)N[C@@H]([C@H](C)CC(=O)O)C(=O)N[C@@H](CC(=O)c2ccccc2N)C(=O)O[C@@H]1C
[1]
  MIC: 0.25 µg/mL (≈ 0.154 µM)
[2]
  MIC: 0.5 µg/mL (≈ 0.309 µM)
[3]
  MIC: 0.5 µg/mL (≈ 0.309 µM)
[4]
  MIC: 0.25 µg/mL (≈ 0.154 µM)
[5]
  MIC: 0.25 µg/mL (≈ 0.154 µM)
[6]
  MIC: 0.5 µg/mL (≈ 0.309 µM)
[7]
  MIC: 0.5 µg/mL (≈ 0.309 µM)
[8]
  MIC: 0.25 µg/mL (≈ 0.154 µM)
[9]
  MIC: 1 µg/mL (≈ 0.617 µM)
[10]
  MIC: 0.5 µg/mL (≈ 0.309 µM)
[11]
  MIC: 4 µg/mL (≈ 2.47 µM)
[12]
  MIC: 2 µg/mL (≈ 1.23 µM)
[13]
  MIC: 0.5 µg/mL (≈ 0.309 µM)
[14]
  MIC: 2 µg/mL (≈ 1.23 µM)
[15]
  MIC: 2 µg/mL (≈ 1.23 µM)
[16]
  MIC: 1 µg/mL (≈ 0.617 µM)
[17]
  MIC: 1 µg/mL (≈ 0.617 µM)
[18]
  MIC: 1 µg/mL (≈ 0.617 µM)
[19]
  MIC: 2 µg/mL (≈ 1.23 µM)
[20]
  MIC: 2 µg/mL (≈ 1.23 µM)
[21]
  MIC: 1 µg/mL (≈ 0.617 µM)
[22]
  MIC: 2 µg/mL (≈ 1.23 µM)
[23]
  MIC: 1 µg/mL (≈ 0.617 µM)
[24]
  MIC: 1 µg/mL (≈ 0.617 µM)
[25]
  MIC: 2 µg/mL (≈ 1.23 µM)
